Measurements: ChEMBL document CHEMBL1146453, “Insecticidal sesquiterpene pyridine alkaloids from Maytenus chiapensis” (J Nat Prod, 2004)
≈ marks a conversion by molar mass, not a printed value. Calls of active or inactive are those of the source. The rule behind the calls is not given here.

Assays:
Spodoptera littoralis [1] = experiment: Antifeedant activity against Spodoptera littoralis L6 larvae; type: functional, organism-based
How it was run: (§1)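 Choice feeding test on sixth-instar S. littoralis larvae and apterous adult M. persicae. Larvae reared on artificial diet, aphids on bell pepper plants, both at 22 ± 1 °C, >70% RH, 16:8 h L:D. Read-out is percent feeding inhibition (larvae) or settling inhibition (aphids). Actives above 50% went to dose–response, with EC50 taken from linear regression of %FR or %SI on log dose.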

Spodoptera littoralis [2] = experiment: Antifeedant activity against Spodoptera littoralis L6 larvae assessed as nutritional consumption relative to control; type: functional; set-up: concentration or dose not given beside the values
How it was run: (§2)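 Sixth-instar S. littoralis larvae reared on artificial diet at 22 ± 1 °C, >70% RH, 16:8 h L:D, dosed orally. Food consumption and biomass gain were recorded. Post-ingestive effects were tested by ANCOVA of biomass gain with food consumption as covariate.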

Myzus persicae = experiment: Antifeedant activity against Myzus persicae; type: functional, organism-based; how it was run: as §1
[3] = Cytotoxicity against CHO cells by MTT assay; type: cell-based, Cricetulus griseus; conditions: chinese hamster, read-out: LD50 (the source's name)
How it was run: (§3)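 Sf9 cells (S. frugiperda pupal ovarian tissue) and CHO cells were cultured and scored for viability by an adapted MTT colorimetric assay. LD50, the dose giving 50% viability, was calculated for active compounds.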

Spodoptera littoralis [4] = experiment: Antifeedant activity against Spodoptera littoralis L6 larvae assessed as biomass gain relative to control; type: functional; set-up: concentration or dose not given beside the values; how it was run: as §2
Spodoptera littoralis [5] = experiment: Antifeedant activity against Spodoptera littoralis L6 larvae treated orally; type: functional, organism-based; how it was run: as §2
[6] = Cytotoxicity against Spodoptera frugiperda Sf9 cells by MTT assay; type: cell-based; conditions: read-out: LD50 (the source's name); how it was run: as §3

Row | Compound | EC50 (Spodoptera littoralis [1]) | Activity (Spodoptera littoralis [2]) [%] | Activity (Myzus persicae) | CC50 [3] [µg/mL] | Activity (Spodoptera littoralis [4]) [%] | Activity (Spodoptera littoralis [5]) | CC50 [6] [µg/mL]
1 | CC(=O)OC[C@]12[C@H](OC(C)=O)[C@H](OC(C)=O)[C@@H]3[C@@H](OC(C)=O)[C@@]14O[C@@]3(C)COC(=O)c1cccnc1CCC(C)(O)C(=O)O[C@@H]([C@H](OC(=O)c1ccccc1)[C@@H]2OC(=O)c1ccccc1)[C@]4(C)O (some centres not stated) | 3.9 ×10⁻² ug/cm2 | 87 | inactive | > 100 | 96 | inactive | > 100
2 | CC(=O)OC[C@]12[C@H](OC(C)=O)[C@H](OC(C)=O)[C@@H]3[C@@H](OC(C)=O)[C@@]14O[C@@]3(C)COC(=O)c1cccnc1C(C)C(C)C(=O)O[C@@H]([C@H](O)[C@@H]2OC(C)=O)[C@]4(C)O (some centres not stated) | > 50 microg/cm2 | 94 | inactive | > 100 | 101 | – | 57.5 (≈ 75.3 µM)
3 | CC(=O)OC[C@]12[C@H](OC(C)=O)C(=O)[C@@H]3[C@@H](OC(C)=O)[C@@]14O[C@@]3(C)COC(=O)c1cccnc1CCC(C)(O)C(=O)O[C@@H]([C@H](OC(=O)c1ccccc1)[C@@H]2OC(=O)c1ccccc1)[C@]4(C)O (some centres not stated) | 6.6 ×10⁻² ug/cm2 | 92 | inactive | > 100 | 93 | inactive | 78.7 (≈ 87.2 µM)
4 | CC(=O)OC[C@]12[C@H](OC(C)=O)C(=O)[C@@H]3[C@@H](OC(C)=O)[C@@]14O[C@@]3(C)COC(=O)c1cccnc1CCC(C)(O)C(=O)O[C@@H]([C@H](OC(=O)c1ccccc1)[C@@H]2OC(C)=O)[C@]4(C)O (some centres not stated) [ALATAMINE] | 5.2 ×10⁻³ ug/cm2 | 117 | inactive | > 100 | 118 | inactive | > 100
5 | CC(=O)OC[C@]12[C@H](OC(C)=O)[C@H](OC(C)=O)[C@@H]3[C@@H](OC(C)=O)[C@@]14O[C@@]3(C)COC(=O)c1cccnc1CCC(C)(O)C(=O)O[C@@H]([C@H](OC(C)=O)[C@@H]2OC(C)=O)[C@]4(C)O (some centres not stated) [ALATUSININE] | 1.6 ×10⁻⁴ ug/cm2 | 125 | inactive | > 100 | 111 | inactive | 73.2 (≈ 89.1 µM)
6 | CC(=O)OC[C@]12[C@H](OC(C)=O)[C@H](OC(C)=O)[C@@H]3[C@@H](OC(C)=O)[C@@]14O[C@@]3(C)COC(=O)c1cccnc1C(C)C(C)C(=O)O[C@@H]([C@H](O)[C@@H]2OC(=O)c1ccccc1)[C@]4(C)O (some centres not stated) [EBENIFOLINE E I] | 0.72 microg/cm2 | 81 | inactive | > 100 | 83 | inactive | 78.8 (≈ 95.4 µM)
7 | CC(=O)OC[C@]12[C@H](OC(C)=O)[C@H](OC(C)=O)[C@@H]3[C@@H](OC(C)=O)[C@@]14O[C@@]3(C)COC(=O)c1cccnc1CCC(C)C(=O)O[C@@H]([C@H](OC(C)=O)[C@@H]2OC(C)=O)[C@]4(C)O (some centres not stated) [EUONINE] | 1.8 ×10⁻⁴ ug/cm2 | 111 | inactive | > 100 | 98 | inactive | 48.4 (≈ 60 µM)
8 | CC(=O)OC[C@]12[C@H](OC(C)=O)[C@H](OC(C)=O)[C@@H]3[C@@H](OC(C)=O)[C@@]14O[C@@]3(C)COC(=O)c1cccnc1C(C)C(C)C(=O)O[C@@H]([C@H](OC(C)=O)[C@@H]2OC(C)=O)[C@]4(C)O (some centres not stated) [EUONYMINE] | > 50 microg/cm2 | 102 | inactive | > 100 | 105 | – | 49.6 (≈ 61.6 µM)
9 | CC(=O)OC[C@]12[C@H](OC(C)=O)[C@H](OC(C)=O)[C@@H]3[C@@H](OC(C)=O)[C@@]14O[C@@]3(C)COC(=O)c1cccnc1C(C)C(C)C(=O)O[C@@H]([C@H](OC(C)=O)[C@@H]2OC(=O)c1ccccc1)[C@]4(C)O (some centres not stated) [MAYTEINE] | > 50 microg/cm2 | 146 | inactive | > 100 | 112 | – | > 100
10 | CC(=O)OC[C@]12[C@H](OC(C)=O)[C@H](OC(C)=O)[C@@H]3[C@@H](OC(C)=O)[C@@]14O[C@@]3(C)COC(=O)c1cccnc1CCC(C)(O)C(=O)O[C@@H]([C@H](OC(=O)c1ccccc1)[C@@H]2OC(C)=O)[C@]4(C)O (some centres not stated) [WILFORDINE] | 2.3 ×10⁻⁴ ug/cm2 | 109 | inactive | > 100 | 93 | inactive | 86.2 (≈ 97.6 µM)
